# Assay results: ChEMBL document CHEMBL1140079, “Discovery of orally bioavailable cathepsin S inhibitors for the reversal of neuropathic pain” (J Med Chem, 2008)
# Active and inactive are the calls of the source.
# Tests used:
# Cytochrome P450 1A2 = molecular target: T1, Cytochrome P450 1A2 (Homo sapiens, UniProt P05177); assay: Inhibition of CYP1A2 at 10 uM; format: ADME
# T1 sequence (P05177 whole entry): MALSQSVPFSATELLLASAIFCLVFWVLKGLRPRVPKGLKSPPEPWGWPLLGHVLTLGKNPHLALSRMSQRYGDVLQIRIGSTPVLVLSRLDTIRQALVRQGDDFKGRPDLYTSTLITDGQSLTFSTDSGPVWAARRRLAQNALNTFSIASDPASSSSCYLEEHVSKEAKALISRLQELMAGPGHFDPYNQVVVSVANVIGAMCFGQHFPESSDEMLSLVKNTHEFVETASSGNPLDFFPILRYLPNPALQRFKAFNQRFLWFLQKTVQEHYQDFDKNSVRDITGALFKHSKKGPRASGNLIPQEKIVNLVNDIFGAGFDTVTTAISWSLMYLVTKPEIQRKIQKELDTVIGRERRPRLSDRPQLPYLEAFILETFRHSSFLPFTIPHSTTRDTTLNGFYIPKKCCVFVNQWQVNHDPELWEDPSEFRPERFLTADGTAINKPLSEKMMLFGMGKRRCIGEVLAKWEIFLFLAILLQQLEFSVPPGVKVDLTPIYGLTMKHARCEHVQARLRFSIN
# How it was run: (§1)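 Tested against a panel of cytochrome P450 enzymes at a maximum concentration of 10 µM.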
# [1] = Inhibition of rat cathepsin S cysteine 137 mutant by fluorescence assay
# How it was run: (§2)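 Recombinant rat cathepsins K, L, S (137Gly and 137Cys forms) and mouse cathepsin S in a fluorescence assay. Substrates: Z-Phe-Arg-MCA for K and L, Z-Leu-Leu-Arg-MCA for S. IC50 reported as means ± SD of three experiments.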
# [2] = molecular target: Cathepsin S (Mus musculus) (UniProt O70370); assay: Inhibition of cathepsin S-mediated proteolytic cleavage of MHC2 associated invariant chain in mouse splenocytes assessed as induction of accumulation of lip10 at 1 µM
# Cathepsin S [3] = molecular target: Cathepsin S (Homo sapiens, UniProt P25774); assay: Inhibition of human recombinant cathepsin S by fluorescence assay
# Cathepsin S (Homo sapiens, UniProt P25774), sequence (P25774 whole entry): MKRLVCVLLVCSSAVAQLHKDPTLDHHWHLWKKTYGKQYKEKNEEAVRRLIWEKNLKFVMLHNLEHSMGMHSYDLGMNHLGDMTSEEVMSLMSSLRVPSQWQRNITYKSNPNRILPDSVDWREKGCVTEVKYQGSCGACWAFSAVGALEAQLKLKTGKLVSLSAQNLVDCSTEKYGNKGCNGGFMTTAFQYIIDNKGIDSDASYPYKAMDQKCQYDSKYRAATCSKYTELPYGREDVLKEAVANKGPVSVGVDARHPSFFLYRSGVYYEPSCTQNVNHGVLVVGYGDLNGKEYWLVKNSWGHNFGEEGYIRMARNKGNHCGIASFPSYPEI
# How it was run: (§3)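 Recombinant human enzymes in a fluorescence assay; substrate Z-Phe-Arg-MCA for cathepsins K and L, Z-Leu-Leu-Arg-MCA for cathepsin S. Means of two experiments, each run in duplicate; individual points within a 2-fold range of each other.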
# [4] = Volume of distribution in Sprague-Dawley rat at 1 mg/kg, iv and 3 mg/kg, po by LC/MS analysis; format: ADME, organism-based; conditions: in vivo
# How it was run: (§4)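 Male Sprague-Dawley rats dosed orally at 3 mg/kg as a suspension and intravenously at 1 mg/kg as a bolus. Plasma levels quantified by LC/MS. Oral AUC and Cmax dose-normalized to 1 mg/kg. Means ± SD of three individual experiments.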
# Cathepsin S [5] = molecular target: Cathepsin S (Mus musculus, UniProt O70370); assay: Inhibition of mouse cathepsin S by fluorescence assay; how it was run: as §2
# [6] = Bioavailability in Sprague-Dawley rat at 1 mg/kg, iv and 3 mg/kg, po by LC/MS analysis; format: ADME, organism-based; conditions: in vivo; how it was run: as §4
# [7] = Genotoxicity in liver S9 fraction by Ames test; format: toxicity, subcellular
# How it was run: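 Standard Ames test run with liver S9 enzyme.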
# Procathepsin L [8] = molecular target: T2, Procathepsin L (Rattus norvegicus, UniProt P07154); assay: Inhibition of rat cathepsin L by fluorescence assay; how it was run: as §2
# T2 sequence (P07154 whole entry): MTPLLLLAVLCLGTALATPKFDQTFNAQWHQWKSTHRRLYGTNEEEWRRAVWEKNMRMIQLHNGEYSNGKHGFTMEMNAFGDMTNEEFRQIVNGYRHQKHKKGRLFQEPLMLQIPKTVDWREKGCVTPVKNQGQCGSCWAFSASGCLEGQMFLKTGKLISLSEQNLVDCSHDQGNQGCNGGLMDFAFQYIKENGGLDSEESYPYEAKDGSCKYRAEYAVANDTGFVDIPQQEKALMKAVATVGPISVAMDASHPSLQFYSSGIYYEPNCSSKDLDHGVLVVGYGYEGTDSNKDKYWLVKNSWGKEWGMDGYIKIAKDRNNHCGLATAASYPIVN
# Dipeptidyl peptidase 1 = Dipeptidyl peptidase 1 (Homo sapiens, UniProt P53634); assay: Inhibition of human cathepsin C
# Dipeptidyl peptidase 1, sequence (P53634 25-134 limits assumed): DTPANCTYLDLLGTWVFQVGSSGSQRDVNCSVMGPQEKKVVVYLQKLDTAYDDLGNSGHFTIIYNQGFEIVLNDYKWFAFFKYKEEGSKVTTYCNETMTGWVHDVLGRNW
# Dipeptidyl peptidase 1, sequence (P53634 231-394 limits assumed): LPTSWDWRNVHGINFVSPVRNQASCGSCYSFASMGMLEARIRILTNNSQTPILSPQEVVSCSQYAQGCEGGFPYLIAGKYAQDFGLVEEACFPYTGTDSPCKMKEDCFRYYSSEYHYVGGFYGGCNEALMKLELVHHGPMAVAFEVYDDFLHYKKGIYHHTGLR
# Dipeptidyl peptidase 1, sequence (P53634 395-463 limits assumed): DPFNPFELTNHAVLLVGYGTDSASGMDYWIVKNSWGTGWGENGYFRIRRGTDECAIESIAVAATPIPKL
# Homo sapiens [9] = species: Homo sapiens; assay: Selectivity for human recombinant cathepsin S over human cathepsin H
# Rattus norvegicus [10] = assay: Reversal of neuropathic mechanical hyperalgesia in Wistar rat sciatic nerve ligation model assessed as paw withdrawal threshold at 30 mg/kg, po administered twice daily for 5 days after 3 hrs; format: functional
# How it was run: (§5)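 Partial sciatic nerve ligation in Wistar rats genotyped as 137Gly cathepsin S, with established mechanical hyperalgesia. Oral dosing in 0.5% methylcellulose/water; repeat regimen twice daily for 5 days, paw withdrawal thresholds 3 h post-dose. 6 animals/group; % reversal of hyperalgesia, mean ± SEM; ANOVA with Tukey's HSD versus vehicle.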
# Cytochrome P450 3A4 = Cytochrome P450 3A4 (Homo sapiens, UniProt P08684); assay: Inhibition of CYP3A4 at 10 uM; format: ADME; how it was run: as §1
# Cytochrome P450 3A4, sequence (P08684 whole entry): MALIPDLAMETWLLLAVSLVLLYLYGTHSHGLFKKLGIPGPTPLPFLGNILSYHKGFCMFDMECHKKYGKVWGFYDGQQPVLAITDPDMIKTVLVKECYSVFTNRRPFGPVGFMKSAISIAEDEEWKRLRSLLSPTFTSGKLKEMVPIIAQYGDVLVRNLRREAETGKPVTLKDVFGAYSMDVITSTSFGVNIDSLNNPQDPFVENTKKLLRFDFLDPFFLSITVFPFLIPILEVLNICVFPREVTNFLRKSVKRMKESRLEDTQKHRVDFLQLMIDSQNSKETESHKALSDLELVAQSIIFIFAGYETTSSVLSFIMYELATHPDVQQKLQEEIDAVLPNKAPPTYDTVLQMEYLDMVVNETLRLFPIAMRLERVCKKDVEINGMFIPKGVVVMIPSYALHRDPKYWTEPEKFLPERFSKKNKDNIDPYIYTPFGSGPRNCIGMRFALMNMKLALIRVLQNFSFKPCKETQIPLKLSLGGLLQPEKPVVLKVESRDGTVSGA
# Rattus norvegicus [11] = species: Rattus norvegicus; assay: Selectivity for rat cathepsin S glycine 137 mutant over rat cathepsin B
# How it was run: (§6)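 Recombinant rat cathepsins in a fluorescence assay with MCA substrates: Z-Leu-Leu-Arg-MCA for cathepsin S (137Gly form), Z-Phe-Arg-MCA for K and L, and Z-Arg-Arg-MCA for B. IC50 values were taken as means ± SD of three experiments, and selectivity was compared from the IC50 values against the S enzyme and each other cathepsin.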
# [12] = Cmax in Sprague-Dawley rat at 3 mg/kg, po by LC/MS analysis; format: ADME, organism-based; set-up: dose 3 mg/kg, route oral; conditions: in vivo; how it was run: as §4
# Pro-cathepsin H = molecular target: T3, Pro-cathepsin H (Homo sapiens, UniProt P09668); assay: Inhibition of human cathepsin H
# T3 sequence (P09668 whole entry): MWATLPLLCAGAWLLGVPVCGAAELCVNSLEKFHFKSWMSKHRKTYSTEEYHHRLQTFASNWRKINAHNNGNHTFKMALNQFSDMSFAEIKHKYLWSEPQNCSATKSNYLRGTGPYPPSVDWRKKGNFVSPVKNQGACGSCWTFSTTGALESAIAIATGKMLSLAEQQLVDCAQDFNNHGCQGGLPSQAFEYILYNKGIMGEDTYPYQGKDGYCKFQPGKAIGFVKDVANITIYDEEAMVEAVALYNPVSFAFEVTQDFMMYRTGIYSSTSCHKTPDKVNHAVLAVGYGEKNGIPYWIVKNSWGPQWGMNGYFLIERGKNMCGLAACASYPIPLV
# Homo sapiens [13] = species: Homo sapiens; assay: Selectivity for human recombinant cathepsin S over human cathepsin B
# Rattus norvegicus [14] = species: Rattus norvegicus; assay: Reversal of neuropathic mechanical hyperalgesia in Wistar rat sciatic nerve ligation model with cathepsin S cysteine 137 mutation; format: functional, organism-based
# Cytochrome P450 2C9 = Cytochrome P450 2C9 (Homo sapiens, UniProt P11712); assay: Inhibition of CYP2C9 at 10 uM; format: ADME; how it was run: as §1
# Cytochrome P450 2C9, sequence (P11712 whole entry): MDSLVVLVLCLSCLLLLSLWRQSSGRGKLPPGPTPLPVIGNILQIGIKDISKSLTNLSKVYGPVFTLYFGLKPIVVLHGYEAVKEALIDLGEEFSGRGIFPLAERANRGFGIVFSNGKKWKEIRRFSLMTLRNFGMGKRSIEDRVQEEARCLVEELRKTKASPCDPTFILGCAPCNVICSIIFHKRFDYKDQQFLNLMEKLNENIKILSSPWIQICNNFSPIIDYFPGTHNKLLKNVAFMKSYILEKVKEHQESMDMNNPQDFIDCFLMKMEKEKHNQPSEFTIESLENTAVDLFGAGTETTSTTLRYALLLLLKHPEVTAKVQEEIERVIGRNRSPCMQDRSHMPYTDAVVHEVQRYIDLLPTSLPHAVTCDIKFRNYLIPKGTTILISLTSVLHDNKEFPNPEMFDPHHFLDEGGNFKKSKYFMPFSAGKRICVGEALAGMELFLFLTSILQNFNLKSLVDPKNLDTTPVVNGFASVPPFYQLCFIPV
# Homo sapiens [15] = species: Homo sapiens; assay: Selectivity for human recombinant cathepsin S over human cathepsin C
# Rattus norvegicus [16] = species: Rattus norvegicus; assay: Selectivity for rat cathepsin S glycine 137 mutant over rat cathepsin L; how it was run: as §6
# Cathepsin K [17] = molecular target: T4, Cathepsin K (Homo sapiens, UniProt P43235); assay: Inhibition of human recombinant cathepsin K by fluorescence assay; how it was run: as §3
# T4 sequence (P43235 whole entry): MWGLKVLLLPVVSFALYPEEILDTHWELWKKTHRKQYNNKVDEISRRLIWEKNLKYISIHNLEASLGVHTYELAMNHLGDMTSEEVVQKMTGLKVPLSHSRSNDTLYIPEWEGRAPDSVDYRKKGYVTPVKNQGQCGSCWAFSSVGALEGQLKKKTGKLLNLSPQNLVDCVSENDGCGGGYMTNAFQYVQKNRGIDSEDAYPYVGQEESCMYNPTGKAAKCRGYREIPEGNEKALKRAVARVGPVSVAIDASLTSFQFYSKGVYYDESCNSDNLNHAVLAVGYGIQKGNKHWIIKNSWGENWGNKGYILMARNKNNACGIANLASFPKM
# Rattus norvegicus [18] = species: Rattus norvegicus; assay: Selectivity for rat cathepsin S glycine 137 mutant over rat cathepsin K; how it was run: as §6
# Cytochrome P450 2C19 = Cytochrome P450 2C19 (Homo sapiens, UniProt P33261); assay: Inhibition of CYP2C19 at 10 uM; format: ADME; how it was run: as §1
# Cytochrome P450 2C19, sequence (P33261 whole entry): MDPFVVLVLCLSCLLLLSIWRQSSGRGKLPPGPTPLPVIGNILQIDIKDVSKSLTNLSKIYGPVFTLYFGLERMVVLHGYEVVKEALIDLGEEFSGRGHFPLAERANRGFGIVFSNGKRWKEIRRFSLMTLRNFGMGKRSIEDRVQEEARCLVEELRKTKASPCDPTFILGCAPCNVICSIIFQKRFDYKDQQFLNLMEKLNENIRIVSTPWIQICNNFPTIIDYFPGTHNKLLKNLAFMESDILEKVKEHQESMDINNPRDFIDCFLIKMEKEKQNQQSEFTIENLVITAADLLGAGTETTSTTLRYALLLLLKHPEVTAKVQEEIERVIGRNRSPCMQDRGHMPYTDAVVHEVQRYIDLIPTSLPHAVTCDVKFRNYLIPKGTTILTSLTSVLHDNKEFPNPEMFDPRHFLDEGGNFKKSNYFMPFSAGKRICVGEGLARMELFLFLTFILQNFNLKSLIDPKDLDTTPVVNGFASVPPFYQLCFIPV
# Cytochrome P450 2D6 = Cytochrome P450 2D6 (Homo sapiens, UniProt P10635); assay: Inhibition of CYP2D6 at 10 uM; format: ADME; how it was run: as §1
# Cytochrome P450 2D6, sequence (P10635 whole entry): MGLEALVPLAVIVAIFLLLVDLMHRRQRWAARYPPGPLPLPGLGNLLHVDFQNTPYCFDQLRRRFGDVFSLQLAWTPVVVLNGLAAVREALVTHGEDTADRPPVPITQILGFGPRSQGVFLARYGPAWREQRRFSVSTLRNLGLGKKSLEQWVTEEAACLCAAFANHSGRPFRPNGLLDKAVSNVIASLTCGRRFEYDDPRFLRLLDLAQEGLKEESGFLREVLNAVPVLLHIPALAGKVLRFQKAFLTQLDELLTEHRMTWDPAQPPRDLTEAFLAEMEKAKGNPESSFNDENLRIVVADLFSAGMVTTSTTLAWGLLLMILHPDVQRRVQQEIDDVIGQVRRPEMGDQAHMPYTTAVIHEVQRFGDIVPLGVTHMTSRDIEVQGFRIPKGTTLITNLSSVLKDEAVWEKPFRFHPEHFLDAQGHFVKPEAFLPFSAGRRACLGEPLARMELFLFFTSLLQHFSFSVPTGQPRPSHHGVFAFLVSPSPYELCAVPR
# [19] = Inhibition of rat cathepsin S glycine 137 mutant by fluorescence assay; how it was run: as §2
# Procathepsin L [20] = molecular target: Procathepsin L (Homo sapiens, UniProt P07711); assay: Inhibition of human recombinant cathepsin L by fluorescence assay; how it was run: as §3
# Procathepsin L (Homo sapiens, UniProt P07711), sequence (P07711 whole entry): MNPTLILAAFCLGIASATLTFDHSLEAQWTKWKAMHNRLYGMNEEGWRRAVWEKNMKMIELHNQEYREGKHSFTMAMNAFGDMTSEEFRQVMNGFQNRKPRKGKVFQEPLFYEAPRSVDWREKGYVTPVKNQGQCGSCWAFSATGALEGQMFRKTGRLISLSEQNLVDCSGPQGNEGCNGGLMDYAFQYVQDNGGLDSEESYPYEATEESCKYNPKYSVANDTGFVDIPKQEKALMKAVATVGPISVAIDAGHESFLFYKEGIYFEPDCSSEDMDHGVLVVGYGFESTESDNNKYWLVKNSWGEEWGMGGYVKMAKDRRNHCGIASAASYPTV
# Cathepsin B = Cathepsin B (Homo sapiens, UniProt P07858); assay: Inhibition of human cathepsin B
# Cathepsin K [21] = molecular target: T5, Cathepsin K (Rattus norvegicus, UniProt O35186); assay: Inhibition of rat cathepsin K by fluorescence assay; how it was run: as §2
# T5 sequence (O35186 whole entry): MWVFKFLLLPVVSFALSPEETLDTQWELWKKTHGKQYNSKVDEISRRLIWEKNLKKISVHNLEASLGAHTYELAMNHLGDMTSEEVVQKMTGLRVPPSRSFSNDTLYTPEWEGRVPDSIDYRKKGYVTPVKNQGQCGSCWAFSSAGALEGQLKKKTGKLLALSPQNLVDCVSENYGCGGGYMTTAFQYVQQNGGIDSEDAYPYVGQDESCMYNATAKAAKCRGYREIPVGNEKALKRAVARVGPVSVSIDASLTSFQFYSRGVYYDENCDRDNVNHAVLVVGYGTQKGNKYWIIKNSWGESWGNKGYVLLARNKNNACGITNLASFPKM
# [22] = Plasma clearance in Sprague-Dawley rat at 1 mg/kg, iv and 3 mg/kg, po by LC/MS analysis; format: ADME, organism-based; how it was run: as §4
# Rattus norvegicus [23] = species: Rattus norvegicus; assay: Reversal of neuropathic mechanical hyperalgesia in Wistar rat sciatic nerve ligation model with cathepsin S glycine 137 mutation; format: functional, organism-based; how it was run: as §5
# [24] = Inhibition of human cathepsin X
# [25] = molecular target: Cathepsin S (Mus musculus) (UniProt O70370); assay: Inhibition of cathepsin S-mediated proteolytic cleavage of MHC2 associated invariant chain in mouse splenocytes assessed as induction of accumulation of lip10; format: cell-based
# Homo sapiens [26] = species: Homo sapiens; assay: Selectivity for human recombinant cathepsin S over human cathepsin X
# [27] = Terminal elimination half life in Sprague-Dawley rat at 1 mg/kg, iv by LC/MS analysis; format: ADME, organism-based; set-up: dose 1 mg/kg, route intravenous; conditions: in vivo; how it was run: as §4
# Rattus norvegicus [28] = assay: Reversal of neuropathic mechanical hyperalgesia in Wistar rat sciatic nerve ligation model with cathepsin S glycine 137 mutation at 100 mg/kg, po; format: functional; how it was run: as §5
Compound,Activity (Cytochrome P450 1A2),IC50 [1] [µM],IC50 (Cathepsin S [3]) [µM],Vd [4] [L/kg],IC50 (Cathepsin S [5]) [µM],bioavailability [6] [%],Activity [7],IC50 (Procathepsin L [8]) [µM],Activity (Rattus norvegicus [10]) [%],Activity (Cytochrome P450 3A4),Activity (Rattus norvegicus [11]),Cmax [12] [nM],Activity (Rattus norvegicus [16]),IC50 (Cathepsin K [17]) [µM],Activity (Rattus norvegicus [18]),IC50 [19] [µM],IC50 (Procathepsin L [20]) [µM],IC50 (Cathepsin K [21]) [µM],clearance [22] [mL/min/kg],half-life [27] [h],other results
CC(=O)N1CCN(c2ccc(OCc3cc4cnc(C#N)nc4n3CCC3CCC(F)(F)CC3)cc2)CC1,Not Active,> 10,0.01,3.7,0.02,21,Non-toxic,> 10,40,Not Active,> 100,37,> 100,5.4,> 100,0.028,6.2,> 10,51.7,0.7,Activity [2]: Active; Ki (Cathepsin S [3]): 0.004 µM; Ki (Dipeptidyl peptidase 1): > 10 µM; Activity (Homo sapiens [9]): > 100; Ki (Pro-cathepsin H): > 10 µM; Activity (Homo sapiens [13]): > 100; Activity (Rattus norvegicus [14]): inactive; Activity (Cytochrome P450 2C9): Not Active; Activity (Homo sapiens [15]): > 100; Activity (Cytochrome P450 2C19): Not Active; Activity (Cytochrome P450 2D6): Not Active; IC50 (Cathepsin B): > 30 µM; Activity (Rattus norvegicus [23]): Dose-dependent effect; Ki [24]: 0.65 µM; Activity [25]: Dose-dependent effect; Activity (Homo sapiens [26]): > 100
CC(=O)N1CCN(c2ccc(OCc3cc4cnc(C#N)nc4n3CCC3CCCCC3)c(F)c2)CC1,Not Active,> 10,0.018,5.7,0.014,24,Non-toxic,> 10,63,Not Active,> 100,30,> 100,5.9,> 100,0.012,6.8,> 10,45,1.7,Activity (Cytochrome P450 2C9): Not Active; Activity (Cytochrome P450 2C19): Not Active; Activity (Cytochrome P450 2D6): Not Active; Activity [25]: Dose-dependent effect; Activity (Rattus norvegicus [28]): 54%
CC(=O)N1CCN(c2ccc(OCc3cc4cnc(C#N)nc4n3CCC3CCCC3)cc2)CC1,,,0.005,,,,,,,,,,,0.079,,,2.3,,,,
CC(=O)N1CCN(c2ccc(OCc3cc4cnc(C#N)nc4n3CCC3CCCCC3)cc2)CC1,,> 10,,5.6,0.01,53,,> 10,,,> 100,61,> 100,1.65,> 100,0.01,5.2,> 10,65,1.1,
